# According to ChEMBL document CHEMBL1157882, “Novel 2-[(benzylamino)methyl]pyrrolidine-3,4-diol derivatives as alpha-mannosidase inhibitors and with antitumor activities against hematological and solid malignancies” (Bioorg Med Chem, 2010):
# The source made the active and inactive calls. The rule behind the calls is not given here.
# Tests used:
# Canavalia ensiformis = test: Inhibition of beta-N-acetylglucosaminidase from jack bean at pH 5; parameters: concentration or dose not given beside the values; conditions: concentration not given here
# A549 = test: Cytotoxicity against human A549 cells after 72 hrs by colorimetric assay in presence of antioxidant N-acetyl-cysteine; type: functional, cell-based
# SK-BR-3 [1] = test: Cell cycle arrest in human SKBR3 cells by accumulation of cells at G1 phase at 200 uM after 48 hrs by propidium iodide-staining based flow cytometry (reference value: 54%); type: functional
# [2] = Cytotoxicity in human B-CLL assessed as viable cells at 50 uM after 24 hrs by annexin V/propidium iodide staining based flow cytometry (reference value: 65.8 to 78%); type: functional; conditions: read-out: Activity
# [3] = Cytotoxicity in human B-CLL assessed as pre-necrotic cells at 50 uM after 24 hrs by annexin V/propidium iodide staining based flow cytometry (reference value: 1.3 to 3.7%); type: functional
# SK-BR-3 [4] = test: Increase in CDKN1C mRNA level in human SKBR3 cells at 50 uM after 12 hrs by TLDA; type: functional, cell-based
# How it was run: (§1)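 SKBR3 and MCF7 cells seeded at 2 × 10⁵ per well, treated 12 h with 50 µM compound (DMSO stock); total RNA extracted, cDNA made with random hexamers, gene expression profiled by TaqMan low-density arrays (qPCR, duplicate per gene). Normalised to RPLP0; fold change versus DMSO vehicle-treated cells, calculated as 2^-ΔΔCT.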
# [5] = molecular target: Glucoamylase (Aspergillus niger) (UniProt P69328); test: Inhibition of amyloglucosidase from Aspergillus niger at 1 mM at pH 5
# How it was run: (§2)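 Glycosidase panel of commercial enzymes assayed at each enzyme's optimal pH with compound at 1 mM; percentage inhibition of enzyme activity calculated.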
# Saccharomyces cerevisiae = test: Inhibition of alpha-glucosidase from yeast at 1 mM at pH 7; how it was run: as §2
# SK-BR-3 [6] = test: Decrease in ID1 mRNA level in human SKBR3 cells at 50 uM after 12 hrs by TLDA; type: functional, cell-based; how it was run: as §1
# SK-BR-3 [7] = test: Cell cycle arrest in human SKBR3 cells by accumulation of cells at G1 phase at 50 uM after 48 hrs by propidium iodide-staining based flow cytometry (reference value: 54%); type: functional
# [8] = Cytotoxicity in human multiple myeloma cells assessed as early apoptotic cells at 200 uM after 24 hrs by annexin V/propidium iodide staining based flow cytometry (reference value: 0.1%); type: functional, Multiple myeloma cell
# MDA-MB-231 = test: Cytotoxicity against human MDA-MB-231 cells after 72 hrs by colorimetric assay; type: functional, cell-based; conditions: Homo sapiens, MDA-MB-231, 72 h; read-out: IC50
# How it was run: (§3)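 Cells grown in McCoy's medium (adherent lines) or RPMI-1640 (U266), each with 10% FBS, L-glutamine and antibiotics, at 37 °C in 5% CO₂. Compound dissolved as a 100 mM DMSO stock, final DMSO ≤0.4%. Cells were exposed for 72 h across a 10^-2 to 400 µM range. Viability was read by CellTiter 96 Aqueous (2–4 h incubation, absorbance 490 nm). Triplicate wells; IC50 from curve fitting.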
# MCF7 [9] = test: Decrease in hTERT mRNA level in human MCF7 cells at 50 uM after 12 hrs by TLDA; type: functional, cell-based; how it was run: as §1
# [10] = Cytotoxicity in human B-CLL assessed as early apoptotic cells at 200 uM after 24 hrs by annexin V/propidium iodide staining based flow cytometry (reference value: 3.6 to 20.2%); type: functional
# MCF7 [11] = test: Decrease in CDC25 mRNA level in human MCF7 cells at 50 uM after 12 hrs by TLDA; type: functional, cell-based
# How it was run: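 SKBR3 or MCF7 cells, 2×10⁵/well, treated with 50 µM for 12 h. Total RNA was column-purified and reverse-transcribed with random hexamers, then assayed on TaqMan low-density arrays. Expression was normalised to RPLP0, with fold change versus DMSO-vehicle cells calculated as 2^-ΔΔCT. Q-PCR run in duplicate per gene.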
# [12] = Cytotoxicity in human B-CLL assessed as early apoptotic cells at 50 uM after 24 hrs by annexin V/propidium iodide staining based flow cytometry (reference value: 3.6 to 20.2%); type: functional
# PC-3 = test: Cytotoxicity against human PC3 cells after 72 hrs by colorimetric assay; type: functional, cell-based; conditions: Homo sapiens, PC-3, 72 h; read-out: IC50; how it was run: as §3
# [13] = Cytotoxicity in human B-CLL assessed as pre-necrotic cells at 100 uM after 24 hrs by annexin V/propidium iodide staining based flow cytometry (reference value: 1.3 to 3.7%); type: functional
# [14] = Cytotoxicity in human B-CLL assessed as viable cells at 200 uM after 24 hrs by annexin V/propidium iodide staining based flow cytometry (reference value: 65.8 to 78%); type: functional; conditions: read-out: Activity
# [15] = Cytotoxicity in human multiple myeloma cells assessed as pre-necrotic cells at 100 uM after 24 hrs by annexin V/propidium iodide staining based flow cytometry (reference value: 42.1%); type: functional, Multiple myeloma cell
# SK-BR-3 [16] = test: Cell cycle arrest in human SKBR3 cells by accumulation of cells at S phase at 200 uM after 48 hrs by propidium iodide-staining based flow cytometry (reference value: 30%); type: functional
# SK-BR-3 [17] = test: Decrease in cyclinE1 mRNA level in human SKBR3 cells at 50 uM after 12 hrs by TLDA; type: functional, cell-based; how it was run: as §1
# [18] = Cytotoxicity in human multiple myeloma cells assessed as late apoptotic/necrotic cells at 200 uM after 24 hrs by annexin V/propidium iodide staining based flow cytometry (reference value: 9.1%); type: functional, Multiple myeloma cell
# SK-BR-3 [19] = test: Cell cycle arrest in human SKBR3 cells by accumulation of cells at G1 phase at 100 uM after 48 hrs by propidium iodide-staining based flow cytometry (reference value: 54%); type: functional
# [20] = molecular target: Beta-galactosidase (Escherichia coli) (UniProt Q8VNN2); test: Inhibition of beta-galactosidase from Escherichia coli at 1 mM at pH 7; how it was run: as §2
# [21] = Cytotoxicity in human multiple myeloma cells assessed as late apoptotic/necrotic cells at 50 uM after 24 hrs by annexin V/propidium iodide staining based flow cytometry (reference value: 9.1%); type: functional, Multiple myeloma cell
# [22] = Cytotoxicity against human U87 cells after 72 hrs by colorimetric assay; type: functional, cell-based, U-87MG ATCC; conditions: Homo sapiens, U-87 MG, 72 h; read-out: IC50; how it was run: as §3
# [23] = Cytotoxicity in human B-CLL assessed as viable cells at 100 uM after 24 hrs by annexin V/propidium iodide staining based flow cytometry (reference value: 65.8 to 78%); type: functional; conditions: read-out: Activity
# SK-BR-3 [24] = test: Cytotoxicity against human SKBR3 cells after 72 hrs by colorimetric assay; type: functional, cell-based; conditions: Homo sapiens, SK-BR-3, 72 h; read-out: IC50; how it was run: as §3
# U-266 = test: Cytotoxicity against human U266 cells after 72 hrs by colorimetric assay; type: functional, cell-based; conditions: Homo sapiens, U-266, 72 h; read-out: IC50; how it was run: as §3
# MCF7 [25] = test: Decrease in cyclinE1 mRNA level in human MCF7 cells at 50 uM after 12 hrs by TLDA; type: functional, cell-based; how it was run: as §1
# SK-BR-3 [26] = test: Cell cycle arrest in human SKBR3 cells by accumulation of cells at S phase at 50 uM after 48 hrs by propidium iodide-staining based flow cytometry (reference value: 30%); type: functional
# SK-BR-3 [27] = test: Cell cycle arrest in human SKBR3 cells by accumulation of cells at S phase at 100 uM after 48 hrs by propidium iodide-staining based flow cytometry (reference value: 30%); type: functional
# Bos taurus = organism: Bos taurus; test: Inhibition of beta-N-acetylglucosaminidase from bovine kidney at pH 4; parameters: concentration or dose not given beside the values; conditions: concentration not given here
# Chain of Beta-galactosidase (Escherichia coli) (Q8VNN2 whole entry, looked up): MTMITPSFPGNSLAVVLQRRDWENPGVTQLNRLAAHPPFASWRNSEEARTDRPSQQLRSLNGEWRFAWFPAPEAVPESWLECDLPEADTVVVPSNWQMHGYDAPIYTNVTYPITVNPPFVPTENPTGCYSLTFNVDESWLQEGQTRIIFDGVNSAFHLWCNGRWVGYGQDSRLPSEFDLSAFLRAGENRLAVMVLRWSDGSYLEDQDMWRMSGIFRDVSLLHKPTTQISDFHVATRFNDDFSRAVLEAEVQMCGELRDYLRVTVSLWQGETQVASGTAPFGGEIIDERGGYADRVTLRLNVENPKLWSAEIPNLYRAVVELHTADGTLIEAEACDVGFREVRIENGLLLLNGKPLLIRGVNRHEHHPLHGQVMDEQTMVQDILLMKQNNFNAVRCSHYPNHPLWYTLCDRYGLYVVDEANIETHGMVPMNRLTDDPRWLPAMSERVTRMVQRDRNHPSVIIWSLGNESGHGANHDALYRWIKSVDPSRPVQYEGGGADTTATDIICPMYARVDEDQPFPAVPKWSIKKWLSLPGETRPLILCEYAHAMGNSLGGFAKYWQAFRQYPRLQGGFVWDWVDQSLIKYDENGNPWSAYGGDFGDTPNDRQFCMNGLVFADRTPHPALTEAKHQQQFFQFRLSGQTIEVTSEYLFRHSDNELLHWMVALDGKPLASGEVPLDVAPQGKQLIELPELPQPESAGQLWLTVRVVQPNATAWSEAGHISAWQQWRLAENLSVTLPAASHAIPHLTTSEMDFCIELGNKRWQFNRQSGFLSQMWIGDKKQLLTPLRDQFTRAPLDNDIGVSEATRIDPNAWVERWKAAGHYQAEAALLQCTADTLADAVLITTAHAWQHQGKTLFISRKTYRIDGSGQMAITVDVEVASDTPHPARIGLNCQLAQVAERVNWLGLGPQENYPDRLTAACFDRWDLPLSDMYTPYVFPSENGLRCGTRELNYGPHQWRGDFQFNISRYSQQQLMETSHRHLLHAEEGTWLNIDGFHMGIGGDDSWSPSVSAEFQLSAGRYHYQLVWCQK
# Chain of Glucoamylase (Aspergillus niger) (P69328 whole entry): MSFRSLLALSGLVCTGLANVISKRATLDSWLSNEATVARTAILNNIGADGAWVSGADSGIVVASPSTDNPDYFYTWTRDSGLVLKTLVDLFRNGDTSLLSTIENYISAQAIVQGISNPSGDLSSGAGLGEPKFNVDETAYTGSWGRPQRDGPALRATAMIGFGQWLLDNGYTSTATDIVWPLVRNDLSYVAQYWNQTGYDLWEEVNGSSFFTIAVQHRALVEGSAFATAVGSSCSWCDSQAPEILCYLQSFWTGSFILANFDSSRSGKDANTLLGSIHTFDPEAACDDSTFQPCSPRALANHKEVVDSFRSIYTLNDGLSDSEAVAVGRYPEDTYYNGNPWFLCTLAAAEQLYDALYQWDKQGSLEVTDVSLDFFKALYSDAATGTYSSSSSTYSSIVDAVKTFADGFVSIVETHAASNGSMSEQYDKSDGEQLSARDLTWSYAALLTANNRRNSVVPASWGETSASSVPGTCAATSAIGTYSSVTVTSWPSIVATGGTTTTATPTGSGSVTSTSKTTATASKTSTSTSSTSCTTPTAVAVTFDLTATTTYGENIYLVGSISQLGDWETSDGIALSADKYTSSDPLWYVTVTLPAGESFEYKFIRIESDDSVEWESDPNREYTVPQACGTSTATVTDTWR
smiles,measurement,setting,value
OC[C@H](NC[C@H]1NC[C@H](O)[C@@H]1O)c1ccc(-c2ccc(C(F)(F)F)cc2)cc1,inhibition,Canavalia ensiformis,< 10%
same,Activity,A549,Active
same,Activity,SK-BR-3 [1],42%
same,viability at 50 µM,[2],27%
same,Activity,[3],0.8%
same,Activity,SK-BR-3 [4],Active
same,inhibition,[5],< 10%
same,inhibition,Saccharomyces cerevisiae,< 10%
same,Activity,SK-BR-3 [6],Active
same,Activity,SK-BR-3 [7],57%
same,Activity,[8],0.3%
same,IC50,MDA-MB-231,66 µM
same,Activity,MCF7 [9],Active
same,Activity,[10],1%
same,Activity,MCF7 [11],Active
same,Activity,[12],11.3%
same,IC50,PC-3,132 µM
same,Activity,[13],0.8%
same,viability at 200 µM,[14],1.6%
same,Activity,[15],17%
same,Activity,SK-BR-3 [16],16%
same,Activity,SK-BR-3 [17],Active
same,Activity,[18],75.4%
same,Activity,SK-BR-3 [19],48%
same,inhibition,[20],< 10%
same,Activity,[21],37.9%
same,IC50,[22],80 µM
same,viability at 100 µM,[23],5.1%
same,IC50,SK-BR-3 [24],48 µM
same,IC50,U-266,50 µM
same,Activity,MCF7 [25],Active
same,Activity,SK-BR-3 [26],30%
same,Activity,SK-BR-3 [27],9%
same,inhibition,Bos taurus,< 10%
